Compounds with a hit are over-represented: about 4.2% of the library has one in this group of screens.
AI-2 QS modul: modulates the Vibrio harveyi AI-2 quorum sensing system. Vibrio harveyi JMH597 AI-2 luminescence/OD600 ratio, 9 h; active compounds read low; strain lacks LuxN and CqsS sensors; 0 = neutral-control median. activity change, % at 7.5 µM. hit rate 0.4% among 300,000. AID 2094; in the data active means activity change below about -75%, passing the limit was not always enough; inconclusive means no clear call, values can overlap the other calls;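 further: luminescence divided by OD600 gain over 9 h not by final OD600 alone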
hERG protect: hERG (human) protection from proarrhythmic block. activation (rescue from dofetilide block), less the hit threshold, % at 10 µM. Q12809. AID 1511. CHO-hERG, FluxOR thallium flux, dofetilide IC70 present. hit rate 0.51% among 310,000;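 active means activation above the mean of controls blocked by dofetilide plus 5 SD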;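 further: thallium influx through hERG after potassium depolarization seen as dye fluorescence rise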
KCNQ1 block: human KCNQ1 channel inhibition. P51787. CHO-K1 KCNQ1, FluxOR thallium flux fluorescence; active compounds read high. B-score at 10 µM. hit rate 1.3% among 310,000. AID 2642;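 active means compounds whose thallium flux B-score, printed positive for inhibition, exceeds three library SD while starting fluorescence stays within three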;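 further: channel opened by potassium depolarization with thallium stimulus after 20 min compound exposure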
Cl transport mod: modulators of human KCC2 chloride dependent transport; KCC2 cells, thallium flux FluoZin-2 fluorescence; hit rate 2.2% among 190,000; B-score of Tl+ flux slope (higher = more flux/activation; lower = inhibition) at 10 µM; Q9H2X9;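 active means thallium flux slope and its plate-corrected score both differing from the plate sample mean at a set confidence after two filtering rounds, in either direction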;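 further: slope of fluorescence scaled to starting intensity during 10 to 20 s after thallium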
Target sequence (Q9H2X9 whole entry, looked up): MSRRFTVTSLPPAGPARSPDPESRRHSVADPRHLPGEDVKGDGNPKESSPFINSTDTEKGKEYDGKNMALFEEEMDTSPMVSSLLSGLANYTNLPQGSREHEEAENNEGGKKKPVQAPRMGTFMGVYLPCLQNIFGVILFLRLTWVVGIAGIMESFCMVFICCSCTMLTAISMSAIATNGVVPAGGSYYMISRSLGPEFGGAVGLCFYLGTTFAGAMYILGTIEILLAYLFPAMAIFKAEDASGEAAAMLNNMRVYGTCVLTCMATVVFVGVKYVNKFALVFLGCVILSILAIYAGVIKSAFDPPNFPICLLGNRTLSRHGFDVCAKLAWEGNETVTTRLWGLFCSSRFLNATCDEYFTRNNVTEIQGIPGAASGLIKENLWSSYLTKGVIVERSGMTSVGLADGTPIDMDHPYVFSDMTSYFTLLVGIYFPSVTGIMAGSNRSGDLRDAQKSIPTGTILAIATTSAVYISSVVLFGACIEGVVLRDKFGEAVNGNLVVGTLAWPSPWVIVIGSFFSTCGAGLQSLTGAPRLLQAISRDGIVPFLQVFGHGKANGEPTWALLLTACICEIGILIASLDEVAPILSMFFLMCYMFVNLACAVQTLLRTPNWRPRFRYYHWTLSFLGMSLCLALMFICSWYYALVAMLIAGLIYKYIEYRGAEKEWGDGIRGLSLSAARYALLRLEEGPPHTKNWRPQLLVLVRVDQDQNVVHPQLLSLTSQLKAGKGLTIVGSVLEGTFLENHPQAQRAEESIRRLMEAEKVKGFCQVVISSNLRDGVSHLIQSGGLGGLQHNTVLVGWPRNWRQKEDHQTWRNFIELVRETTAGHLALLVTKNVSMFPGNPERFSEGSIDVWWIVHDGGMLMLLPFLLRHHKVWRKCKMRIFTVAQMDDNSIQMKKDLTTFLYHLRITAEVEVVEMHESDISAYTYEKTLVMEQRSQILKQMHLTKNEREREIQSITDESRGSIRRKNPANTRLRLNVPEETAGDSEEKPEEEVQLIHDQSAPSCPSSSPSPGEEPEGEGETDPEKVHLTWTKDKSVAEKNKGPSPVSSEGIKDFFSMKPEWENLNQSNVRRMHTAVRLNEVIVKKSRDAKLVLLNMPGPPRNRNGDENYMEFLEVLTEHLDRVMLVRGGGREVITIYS
KCNQ1 pot: potentiators or activators of human KCNQ1 potassium channel; hit rate 0.35% among 310,000; CHO-K1 KCNQ1, thallium flux FluxOR fluorescence; active compounds read high; AID 2648; B-score at 10 µM;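 active means fluorescence ratio B-score, a plate-corrected score, at least three library SD, with initial intensity B-score within 5 SD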
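assay system = KCNQ1-transfected CHO-K1 cells | medium = assay buffer with matched DMSO | probe or stimulus = depolarizing K+/Tl+ stimulus, K2SO4 and Tl2SO4 each 12.5 mM in 5x stock | dosing = single dose | incubation = dye 90 min, compound 20 min, room temperature | detection = kinetic FluxOR fluorescence, 10 s baseline plus 110 s post-stimulus | evaluation = ratio B score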
SUMO Mot1 rescue: inhibitors of SUMOylation pathway: yeast Mot1-301 growth rescue; S. cerevisiae Mot1-301 growth rescue, ATP luminescence, 38.5C; percent above DMSO median, 100 means doubled; growth rescue, % at 18.8 µM; hit rate 1% among 320,000; AID 2716;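 active means every valid replicate shows activation above 250% relative to neutral control wells; inactive means the rest, any valid replicate at or below 250%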;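 further: OY570 slx delta 5 strain wells were the positive control but not used for scaling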
KCC2 secondary: KCC2 (human) modulation, secondary assay; shares compounds with Cl transport mod; HEK293-KCC2, thallium flux, FluoZin2 fluorescence; active compounds read high; normalised thallium flux (F/F0 slope) at 10 µM; hit rate 15% among 3,700; AID 1713;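 active means thallium flux slope above the same plate's solvent-only control mean plus 3 SD; inconclusive means the two replicate wells disagree; inactive means no significant difference from solvent-only control wells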
KCC2 bumet counter: thallium flux despite bumetanide block in KCC2 cells, secondary assay 3; hit rate 49% among 3,700; normalized thallium flux at 10 µM; shares compounds with Cl transport mod; HEK293-KCC2 + bumetanide/ouabain, thallium flux FluoZin2; active compounds read high;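 active means thallium entry rate above the same plate's blocked-transporter control wells by more than 3 SD; inconclusive means the two repeat wells disagree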;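 further: raw slope of fluorescence over initial fluorescence between 10 and 20 s after thallium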
KCC2 secondary2: confirmation of human KCC2 transport modulators | shares compounds with Cl transport mod | HEK293-KCC2, thallium flux FluoZin2 fluorescence; actives lie on both sides; F/F0 rise rate, 10–20 s post-thallium | normalized thallium flux at 10 µM | hit rate 23% among 3,700;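 active means thallium flux slope more than 3 SD above or below the plate's solvent-only control mean, mostly below; inconclusive means the two repeat wells disagreed; inactive means no significant shift from solvent-only controls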;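 further: raw slope with 0.1% DMSO as baseline and bumetanide as block control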
HEK293 Tl flux: parental HEK flux effect, counter-screen; shares compounds with Cl transport mod; HEK293 parental cells, thallium flux FluoZin2, ouabain; baseline-ratio fluorescence slope, 10–20 s after thallium; thallium flux rate (normalised fluorescence) at 10 µM; hit rate 46% among 3,700; AID 1716;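 active means thallium flux rate significantly above the same plate's solvent-only control wells, beyond their mean plus 3 SD; inconclusive means the two replicate wells gave conflicting results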
KCC2 ouabain: confirmation of human KCC2 modulators with ouabain | shares compounds with Cl transport mod | HEK293-KCC2, thallium flux FluoZin2 fluorescence; bidirectional: low = inhibitor, high = activator | raw Tl+ flux slope (below DMSO = inhibition, above = activation) at 10 µM | hit rate 48% among 3,700 | AID 1717;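 active means thallium flux slope beyond 3 SD from same-plate DMSO control mean in most replicates, usually higher, sometimes lower; inconclusive means repeat tests gave conflicting results; inactive means no significant difference from controls in most replicates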;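 further: slope of initial-normalized fluorescence between seconds 10 and 20 after thallium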
HEK counter2: parental HEK flux effect, counter-screen 2; shares compounds with Cl transport mod; HEK293 parental, thallium flux FluoZin-2 fluorescence slope; thallium flux slope at 10 µM; hit rate 33% among 3,700; AID 1718;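 active means thallium flux slope above the same plate's solvent-control mean plus 3 SD in both duplicate wells; inconclusive means duplicate wells that disagreed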;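 further: run without ouabain in cells lacking the KCC2 cotransporter; slope of fluorescence scaled to its starting value between 10 and 20 s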
* marks the source's active call; other numbers are inactive results; i = inactive; ? = inconclusive; · = no result given.

SMILES	AI-2 QS modul	hERG protect	KCNQ1 block	Cl transport mod	KCNQ1 pot	SUMO Mot1 rescue	KCC2 secondary	KCC2 bumet counter	KCC2 secondary2	HEK293 Tl flux	KCC2 ouabain	HEK counter2
COCCNCc1nc2sc(C)c(-c3ccccc3)c2c(=O)[nH]1	1	-4	i	·	i	-9	·	·	·	·	·	·
CCCCCCC(=O)NNC(=O)c1c(O)c2ccccc2n(CCC)c1=O	12	-5	i	2.6	i	0	·	·	·	·	·	·
Cc1ccc2[nH]c(C)c(/C=C/c3cc[n+](C)cc3)c2c1	-5	-30	i	·	i	-16	·	·	·	·	·	·
COc1ccc(NC(=O)C(=O)N/N=C/c2cccnc2)c(OC)c1	50	-6	i	7.7*	i	-2	0.0058	?	0.03	0.0086	0.021	0.012
CC(=O)Oc1c(-c2ccco2)oc2ccccc2c1=O	2	0	i	40*	8*	6	0.045*	0.071*	0.057*	0.057*	0.056*	0.056*
S=c1[nH]nc(-c2ccccn2)n1/N=C/c1ccc(-c2ccccc2Br)o1	32	14*	i	84*	i	·	0.006	0.14*	0.17*	0.14*	0.14*	0.15*
Cc1ccc(C(=O)Nc2nnc(-c3ccco3)o2)cc1C	9	-6	i	8*	i	7	0.013*	0.039*	0.029	0.019*	0.038*	0.011*
CCCCn1c(-c2csc3ccccc23)n[nH]c1=S	-15	-11	i	4.8*	i	-12	0.0068	0.023*	?	0.02*	0.028*	0.023*
COc1ccc(/C=C/C(=O)O)cc1COc1cccc(C)c1	15	-8	i	-1.5	i	5	·	·	·	·	·	·
Cc1nc(C(=O)NNC(=O)c2ccc(Cl)cc2)c(C(F)(F)F)o1	27	-5	i	17*	i	-4	0.0055	0.03*	0.039*	0.024*	0.035*	0.02*
O=S(=O)(NCc1csc(-c2cccs2)n1)c1cccs1	20	-11	i	-4.1	i	-2	·	·	·	·	·	·
CN1CCN(C(=S)NC(=O)c2ccc(C(C)(C)C)cc2)CC1	59	-4	i	11*	i	-23	0.0056	0.018*	0.03	0.016*	?	0.015*
Cc1ccccc1N1Cc2ccccc2C1	25	-8	i	0.74	i	-6	·	·	·	·	·	·
CC(C)(C)C(=O)/C=c1\[nH]c(=O)/c(=C\c2ccccc2F)s1	24	-18	i	18*	i	192	0.0078	0.024*	0.038*	0.015*	0.032*	0.018*
Cc1ccccc1CSCCNS(C)(=O)=O	8	-9	i	·	i	0	0.017	0.0048	0.029	0.0075	0.017	0.0094
CCOC(=O)C1(CCc2ccccc2)CCN(C(=O)CCn2cncn2)CC1	28	-10	i	·	i	-11	·	·	·	·	·	·
COc1ccc(CN2CCN(C(=O)C3CCN(C(=O)Nc4ccccc4)CC3)CC2)cc1OC	·	·	·	·	·	1	·	·	·	·	·	·
CCOC(=O)SC1=N/C(=C\c2ccc(N(C)C)cc2)C(=O)S1	62	-7	i	19*	8*	804	0.017*	0.021*	0.029	0.013*	0.028*	0.011*
CCOc1ccc(N(C(C)C(=O)Nc2ccc(OC)cc2)S(C)(=O)=O)cc1 (configuration not stated)	11	-10	i	-5*	i	62	0.015	0.0046	0.029	0.0073	0.015	0.011
CC(C)(C)OC(=O)C[C@@H]1C/C=C\C[C@@H](CC(=O)N(CCO)Cc2ccccc2)C(=O)N2CCC[C@@H]2COC1=O	·	·	·	·	·	-2	·	·	·	·	·	·
O=C(Cn1cnc2cc([N+](=O)[O-])ccc2c1=O)Nc1ccc2c(c1)CCC2	24	-8	i	-0.59	i	0	·	·	·	·	·	·
O=C(c1cc(-c2ccc(Cl)c(Cl)c2)on1)N1CCCC1	·	·	·	0.65	·	·	·	·	·	·	·	·
Cc1cccc(-c2n[nH]c(=S)n2/N=C/c2cccs2)c1	0	-11	i	41*	9*	0	0.019*	0.08*	0.034	0.054*	0.054*	0.016*
CCCOc1ccc(CC(=O)N/N=C\c2ccc(F)cc2)cc1	-1	-9	i	·	i	-17	·	·	·	·	·	·
O=C(Cc1ccc(F)cc1)Nc1nnc(-c2ccc(F)cc2)o1	12	-8	i	·	i	86	·	·	·	·	·	·
SMILES	AI-2 QS modul	hERG protect	KCNQ1 block	Cl transport mod	KCNQ1 pot	SUMO Mot1 rescue	KCC2 secondary	KCC2 bumet counter	KCC2 secondary2	HEK293 Tl flux	KCC2 ouabain	HEK counter2
COc1cccc(C2c3c(oc4ccc(F)cc4c3=O)C(=O)N2CCCN2CCOCC2)c1 (configuration not stated)	9	-8	i	11*	i	-12	0.0071	0.011*	0.03	0.013*	?	0.014*
CCSC1=N/C(=C/c2ccsc2)C(=O)N1c1ccccc1	5	-10	i	-4.7*	i	13	0.0093	0.0062	0.034	0.0071	0.022	0.011
COc1ccc(C(=O)C2CCCN(C(=O)c3noc4c3CCCC4)C2)cc1F (configuration not stated)	3	0	i	-0.016	i	-1	·	·	·	·	·	·
CNS(=O)(=O)c1cccc2nsnc12	34	-6	i	0.14	i	-17	0.0088	?	0.031	0.008	0.021	0.011
COc1ccc([N+](=O)[O-])cc1NCc1ccccc1	4	-7	i	-3.8*	i	15	0.0066	0.0041	0.029	0.0053*	0.014*	0.0096
Cc1ccc(C(CC(=O)O)NC(=O)c2ccc(S(=O)(=O)N3CC(C)OC(C)C3)cc2)cc1 (configuration not stated)	·	·	·	·	·	-10	·	·	·	·	·	·
Cc1c(Cl)cn2c(=O)cc(CN3CCN(c4ccc(F)cc4)CC3)nc2c1Cl	12	-17	i	-2.8	i	-10	·	·	·	·	·	·

Screens deposited in PubChem by several laboratories.
